This note sets out measurements from ChEMBL document CHEMBL1773010, “Cytotoxic and apoptosis-inducing activities of limonoids from the seeds of Azadirachta indica (neem)” (J Nat Prod, 2011).

pIC50: −log10 of the molar value. The source made the active and inactive calls. No cut-off for these calls is given here.

One assay has as its system SK-BR-3. Description: Cytotoxicity against human SK-BR-3 cells assessed as cell viability after 48 hrs by MTT assay. It counts as functional, cell-based. The following applies: SK-BR-3, 48 h. The gist of the method:
(§1)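 Cells seeded at 3 × 10^3 per well and exposed to compounds from 1 × 10^-4 to 1 × 10^-6 M for 48 h. MTT was then added for 3 h, formazan dissolved in 0.04 M HCl in 2-propanol, and absorbance read at 570 nm against 630 nm. IC50 is the concentration giving 50% growth inhibition, from triplicate assays.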
(Tetrazolium dyes change colour on reduction, which living cells bring about.)

Assay [1] has as its system HL-60. Kind of assay: Induction of apoptosis in human HL60 cells assessed as viable cells at 30 uM after 8 hrs using annexin-V FITC and PI staining by flow cytometry. It counts as functional. The settings on record: HL-60, 8 h, read-out: Activity. The gist of the method: (§2)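 HL60 cells (1 × 10^5) exposed to 30 μM final compound for 8 or 24 h. Cells were washed in annexin-binding buffer, stained with annexin V-FITC and PI for 10 min, and analyzed by flow cytometry (FL1 and FL2). Quadrants: early apoptotic annexin+/PI−, late apoptotic double positive, necrotic annexin−/PI+. Values are means of three experiments.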
(In general: A flow cytometer gives signals particle by particle.)

Assay [2] concerns HL-60. Description: Induction of apoptosis in human HL60 cells assessed as decrease in procaspase-3 level at 30 uM after 24 hrs by Western blot analysis. In kind it is functional, cell-based. The gist of the method:
(§3)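 HL60 cells (4 × 10^5) exposed to 30 μM final compound for 8 and 24 h, then lysed. Total protein was run on 15% SDS-PAGE and transferred to PVDF. Membranes were probed overnight at 4 °C with antibodies to caspase-3, cleaved caspase-3, caspase-8 and caspase-9, with β-actin as loading control.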
Background: Immunoblotting shows a protein as a band on a membrane.

Assay [3] has as its system HL-60. Description: Induction of apoptosis in human HL60 cells assessed as non-viable cells at 30 uM after 24 hrs using annexin-V FITC and PI staining by flow cytometry. In kind it is functional. Put shortly:
as §2

In assay [4] the test system is HL-60. Kind of assay: Induction of apoptosis in human HL60 cells assessed as late apoptotic cells at 30 uM after 8 hrs using annexin-V FITC and PI staining by flow cytometry. It counts as functional. Put shortly: as §2
In assay [5] the test system is HL-60. Description: Induction of apoptosis in human HL60 cells assessed as increase in cleaved caspase-3 level at 30 uM after 24 hrs by Western blot analysis. It counts as functional, cell-based. Put shortly:
as §3

Assay [6] deals with HL-60. Kind of assay: Selectivity index, ratio of IC50 for human RPMI 1788 cells to IC50 for human HL60 cells. It counts as functional.
Assay [7] deals with HL-60. Kind of assay: Induction of apoptosis in human HL60 cells assessed as non-viable cells at 30 uM after 8 hrs using annexin-V FITC and PI staining by flow cytometry. In kind it is functional. The gist of the method: as §2
The subject of assay [8] is HL-60. Description: Induction of apoptosis in human HL60 cells assessed as decrease in procaspase-8 level at 30 uM after 24 hrs by Western blot analysis. In kind it is functional, cell-based. The gist of the method: as §3
The subject of assay [9] is HL-60. Kind of assay: Induction of apoptosis in human HL60 cells assessed as early apoptotic cells at 30 uM after 24 hrs using annexin-V FITC and PI staining by flow cytometry. It counts as functional. The gist of the method:
as §2

For assay [10], the system named is HL-60. Description: Induction of apoptosis in human HL60 cells assessed as viable cells at 30 uM after 24 hrs using annexin-V FITC and PI staining by flow cytometry. In kind it is functional. The following applies: HL-60, 24 h, read-out: Activity. The gist of the method:
as §2

In assay [11] the test system is HL-60. Description: Induction of apoptosis in human HL60 cells assessed as increase in cleaved caspase-9 level at 30 uM after 24 hrs by Western blot analysis. It counts as functional, cell-based. The gist of the method: as §3
The subject of assay [12] is HL-60. Kind of assay: Cytotoxicity against human HL60 cells assessed as cell viability after 48 hrs by MTT assay. The following applies: HL-60, 48 h. It counts as functional, cell-based. The gist of the method:
as §1

The nature of assay [13]: Cytotoxicity against human RPMI 1788 cells assessed as cell viability after 48 hrs by MTT assay. In kind it is cell-based. The following applies: RPMI-1788, 48 h. Put shortly: as §1
Assay [14] can be described thus: Cytotoxicity against human CRL1579 cells assessed as cell viability after 48 hrs by MTT assay. It counts as functional, cell-based. The gist of the method: as §1
Assay [15] in a line: Cytotoxicity against human AZ-521 cells assessed as cell viability after 48 hrs by MTT assay. It counts as functional, cell-based. The following applies: AZ-521, 48 h. Put shortly:
as §1

The test system of assay [16] is HL-60. Kind of assay: Induction of apoptosis in human HL60 cells assessed as early apoptotic cells at 30 uM after 8 hrs using annexin-V FITC and PI staining by flow cytometry. In kind it is functional. Put shortly: as §2
The test system of assay [17] is HL-60. Kind of assay: Induction of apoptosis in human HL60 cells assessed as increase in cleaved caspase-8 level at 30 uM after 24 hrs by Western blot analysis. It counts as functional, cell-based. Put shortly:
as §3

Assay [18] relates to HL-60. Description: Induction of apoptosis in human HL60 cells assessed as decrease in procaspase-9 level at 30 uM after 24 hrs by Western blot analysis. In kind it is functional, cell-based. Put shortly: as §3
The next assay deals with A549. Description: Cytotoxicity against human A549 cells assessed as cell viability after 48 hrs by MTT assay. It counts as functional, cell-based. The settings on record: A549, 48 h. Put shortly:
as §1

In assay [19] the test system is HL-60. Kind of assay: Induction of apoptosis in human HL60 cells assessed as late apoptotic cells at 30 uM after 24 hrs using annexin-V FITC and PI staining by flow cytometry. In kind it is functional. Put shortly: as §2

The pIC50 is the IC50 on a negative log10 scale, so that one unit is a factor of ten. As for `CC1(C)C(=O)C=C[C@]2(C)[C@H]3CC[C@@]4(C)[C@H](c5ccoc5)OC(=O)[C@H]5O[C@]54[C@]3(C)[C@H](OC(=O)c3ccccc3)C[C@@H]12`, the pIC50 in the assay with SK-BR-3 was under 4.70; in the assay on HL-60 [12], 5.54; in [13], 5.70; in assay [14] it was under 4.70; in [15] it was under 4.70; in the assay on A549, under 4.70. Also, the viability at 30 µM in the assay on HL-60 [1] was found to be 88.1%; with HL-60 [10], 9.9%. Also, the result in the assay with HL-60 [2], in the assay on HL-60 [5], in the assay on HL-60 [8], in the assay with HL-60 [11], in the assay on HL-60 [17] and in the assay on HL-60 [18] was Active. For the same compound, the Activity in the assay with HL-60 [3] is reported as 3%; with HL-60 [4], 0.7%; in the assay with HL-60 [7] it was 0.7%; with HL-60 [9] it was 41.4%; in the assay on HL-60 [16], 10.5%; in the assay with HL-60 [19], 45.7%. Besides, the “Ratio IC50” value in the assay with HL-60 [6] is 0.69.
